TRPC6 inhibitor: mouse TRPC6 channel inhibition | Q61143 | HEK293-TRPC6, membrane potential dye, ACh-evoked depolarization; hits give low values | B-score at 10 µM | hit rate 1.1% among 310,000 | AID 2553;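 active = B-score under library mean minus 3 SD, initial fluorescence not abnormally high, positive integrated signal ratio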;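 also: B-score derived from integrated fluorescence ratio over the kinetic read; more negative B-score means stronger inhibition of depolarization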
Target sequence (Q61143 whole entry, looked up): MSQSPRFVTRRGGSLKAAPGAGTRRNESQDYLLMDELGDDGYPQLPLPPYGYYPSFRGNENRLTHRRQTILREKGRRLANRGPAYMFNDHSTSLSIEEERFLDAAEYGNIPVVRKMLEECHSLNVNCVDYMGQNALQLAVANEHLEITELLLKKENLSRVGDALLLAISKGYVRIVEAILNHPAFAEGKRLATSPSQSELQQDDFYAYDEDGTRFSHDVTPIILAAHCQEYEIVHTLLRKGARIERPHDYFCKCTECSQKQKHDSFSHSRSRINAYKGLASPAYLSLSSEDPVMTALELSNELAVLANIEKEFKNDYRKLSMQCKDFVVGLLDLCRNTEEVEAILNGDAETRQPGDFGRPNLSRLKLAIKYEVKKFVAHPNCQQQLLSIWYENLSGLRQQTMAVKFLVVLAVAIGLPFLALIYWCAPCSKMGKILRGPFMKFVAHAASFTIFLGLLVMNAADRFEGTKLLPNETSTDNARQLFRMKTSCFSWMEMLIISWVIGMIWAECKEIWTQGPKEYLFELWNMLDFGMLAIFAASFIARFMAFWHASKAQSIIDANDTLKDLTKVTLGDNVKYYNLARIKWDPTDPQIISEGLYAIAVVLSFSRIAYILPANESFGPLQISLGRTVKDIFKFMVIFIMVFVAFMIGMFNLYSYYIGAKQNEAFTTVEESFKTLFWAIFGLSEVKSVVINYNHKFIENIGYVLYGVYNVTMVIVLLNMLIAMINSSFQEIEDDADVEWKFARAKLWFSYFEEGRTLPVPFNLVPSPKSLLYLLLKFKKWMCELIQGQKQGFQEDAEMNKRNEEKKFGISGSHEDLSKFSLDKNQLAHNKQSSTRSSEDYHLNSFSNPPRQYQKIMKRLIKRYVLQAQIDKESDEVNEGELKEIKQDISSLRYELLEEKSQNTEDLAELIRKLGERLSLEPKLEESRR
DSG3 Ab inh: inhibitors of pemphigus antibody binding to human desmoglein-3; binding (percent of control), % at 10 µM; DSG3-coupled beads, scFv-anti-DSG3-GFP binding, flow cytometry; hits give low values; P32926; hit rate 0.48% among 310,000;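 active = binding more than 3 SD below its plate's average and above zero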;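 also: hits lower antibody fragment binding to DSG3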
TRPC4 block: inhibitors of mouse TRPC4 channel; B-score at 10 µM; Q9QUQ5; HEK293 TRPC4beta/mu-opioid, DAMGO-evoked Fluo4 calcium flux; hits give low values; AID 2247; hit rate 0.39% among 300,000;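 active = B-score over 3 SD under the library average, no early fluorescence shift, positive overall ratio signal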
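System: stable TRPC4beta/mu-opioid receptor HEK293 cells; Dosing: single-point compound dosing; Measured by: Fluo4 Ca2+ flux fluorescence; Read-out basis: per-well B score of integrated baseline-normalized Fluo4 ratio.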
TRPC6 act: activates the mouse TRPC6 cation channel; B-score at 10 µM; hit rate 0.13% among 310,000; HEK293-TRPC6 membrane potential dye fluorescence; hits give high values;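 active = B-score of the integrated fluorescence ratio above library mean plus 3 SD, and starting fluorescence ratio within library mean plus 5 SD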;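 also: higher score means more depolarization so channel activation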
TRPC4 PAM: allosteric potentiators of mouse TRPC4 channel; B-score at 10 µM; AID 2227; hit rate 0.42% among 310,000; HEK293 TRPC4beta/mu-opioid, DAMGO EC20, Fluo-4 Ca2+ flux; hits give high values; Q9QUQ5;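 active = B-score of calcium response area above 5 SD of library B-scores, with initial fluorescence ratio within 5 SD of library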;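 also: B-score of integrated fluorescence ratio over time as area under calcium response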
TRPC4 agonist: activators of mouse TRPC4 channel; HEK293 TRPC4beta/mu-opioid, Fluo4 calcium fluorescence; hits give high values; B-score at 10 µM; AID 2237; Q9QUQ5; hit rate 0.49% among 310,000;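 active = B-score above 5 SD of library B-scores, and initial fluorescence ratio not above library mean plus 5 SD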;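 also: positive B-score marks a calcium rise read as TRPC4 activation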
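Test system: HEK293 cells stably co-expressing mouse TRPC4beta and mu-opioid receptor | Schedule: Fluo4 dye loading 45 min at room temperature, 110 s recording | Measured by: Kinetic Fluo4 calcium fluorescence, 5 s baseline at 1 Hz | Evaluation: B score of integrated ratio | Controls: Buffer (low) and maximal DAMGO (high)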
TRPC4 sel inh 2: mouse TRPC4 off-target activity of TRPC6 inhibitors, second screen | shares compounds with TRPC6 inhibitor | HEK293 TRPC4/MOR, membrane potential dye fluorescence; channel activated by saturating DAMGO dose | inhibition, % at 10 µM | hit rate 42% among 920 | AID 2776;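 active = compounds whose fluorescence signal differed from control wells by over 3 SD, either direction, in both duplicate plates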
TRPC4 spec: tests whether TRPC6 inhibitors also affect mouse TRPC4; HEK293 TRPC4/mu-opioid, membrane potential fluorescence; hit rate 61% among 920; AID 2777; activity change, negative = inhibition, % at 10 µM; shares compounds with TRPC6 inhibitor;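 active = rise or fall in signal beyond 3 SD of buffer-only wells in both replicate plates, either sign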;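 also: integrated kinetic ratio of fluorescence range over baseline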
HEK293 MPD ctr 2-1: second check of TRPC6 inhibitor effects in parental HEK293 cells; shares compounds with TRPC6 inhibitor; parental HEK293 membrane potential dye fluorescence; maximal acetylcholine challenge after compound addition; signal change vs control, % at 10 µM; hit rate 31% among 920;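 active = membrane potential signal moving either way by over 3 SD of the maximum-effect control, in both duplicate plates, meaning non-specific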
HEK293 MPD ctr-1: parental HEK293 nonspecific activity of TRPC6 inhibitors; parental HEK293 membrane potential dye fluorescence; hit rate 60% among 920; AID 2780; membrane potential signal change, % at 10 µM; shares compounds with TRPC6 inhibitor;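 active = membrane potential signal shifting up or down by more than 3 SD of buffer-only wells, on both duplicate plates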
HEK293 MPD ctr-2: parental HEK293 nonspecific activity of TRPC6 modulators; hit rate 51% among 2,400; membrane potential dye fluorescence; AID 488924; shares compounds with TRPC6 inhibitor; membrane potential signal change, % at 10 µM;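 active = membrane potential signal moves up or down beyond 5 SD from buffer-only wells, on both duplicate plates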
HEK293 MPD ctr 2-2: second counter-screen for TRPC6 modulators: effect in parental HEK293 cells; shares compounds with TRPC6 inhibitor; membrane potential dye fluorescence; after compound, maximal acetylcholine stimulation; inhibition, % at 10 µM; hit rate 14% among 2,400;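 active = membrane potential signal drops by more than 5 SD from the mean control signal, in both duplicate plates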;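 also: plate controls were acetylcholine ECmax control wells for no effect and buffer only wells for full effect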
TRPC4 ctr mod: mouse TRPC4 off-target activity of TRPC6 modulators. AID 488927. percent change from control (negative = decrease, positive = increase), % at 10 µM. shares compounds with TRPC6 inhibitor. HEK293 TRPC4/mu-opioid, membrane potential fluorescence. hit rate 69% among 2,400;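 active = membrane potential signal moved up or down beyond 5 SD of buffer control wells, in both duplicate plates, actives on both sides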;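 also: plate controls were assay buffer wells for no effect and DAMGO maximal-effect wells for full effect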
TRPC4/MOR inh 2: mouse TRPC4 off-target activity of TRPC6 modulators, second screen. shares compounds with TRPC6 inhibitor. HEK293 TRPC4/mu-opioid, membrane potential dye fluorescence; stimulated with maximal-effect DAMGO. inhibition, % at 10 µM. hit rate 55% among 2,400. AID 488928;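 active = drop in membrane potential signal beyond 5 SD of the control wells in both duplicate plates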;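 also: TRPC4 counter screen for TRPC6 hits run under conditions tuned for TRPC6 not TRPC4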
TRPC6 inh conf: mouse TRPC6 inhibitor confirmation; HEK293-TRPC6, membrane potential dye, ACh-evoked depolarization; shares compounds with TRPC6 inhibitor; hit rate 43% among 3,300; AID 488960; inhibition, % at 10 µM;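 active = fluorescence ratio falls more than 5 SD below the full-stimulation control mean, in both duplicate runs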;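 also: integrated fluorescence ratio of peak minus minimum over baseline after agonist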
TRPC6 act confirm: confirmation of mouse TRPC6 activators; shares compounds with TRPC6 inhibitor; HEK293-TRPC6 membrane potential dye fluorescence, FDSS; activation, % at 10 µM; hit rate 11% among 2,800; AID 488961;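 active = ratio signal rise beyond 5 SD above unstimulated control wells' mean, seen in both duplicate runs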;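 also: plate controls were buffer EC0 wells for no effect and acetylcholine ECmax response for full effect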
* hit, by the source's call; i = inactive; . = not tested or not shown. Only some compounds are listed: those with a hit (about 2.5% of all), similar ones and a draw of the others.

SMILES	TRPC6 inhibitor	DSG3 Ab inh	TRPC4 block	TRPC6 act	TRPC4 PAM	TRPC4 agonist	TRPC4 sel inh 2	TRPC4 spec	HEK293 MPD ctr 2-1	HEK293 MPD ctr-1	HEK293 MPD ctr-2	HEK293 MPD ctr 2-2	TRPC4 ctr mod	TRPC4/MOR inh 2	TRPC6 inh conf	TRPC6 act confirm
CC(C)N(Cc1ccccc1)S(=O)(=O)c1ccc2c(c1)NC(=O)CO2	i	93	i	i	i	i	.	.	.	.	.	.	.	.	.	.
CCOC(=O)N1CCc2c(sc(NC(=O)CN3CCN(C)CC3)c2C(=O)Nc2ccccc2)C1	-5.3*	83	i	i	i	i	.	.	.	.	-83%*	i	-24%*	46%*	i	i
Cc1cccc(-c2nsc(SCC(=O)Nc3nccs3)n2)c1	-5.7*	.	i	i	i	i	.	.	.	.	i	i	i	i	i	i
NC(=O)CCN1CCN(Cc2nc(C(c3ccccc3)c3ccccc3)no2)CC1	-7.9*	105	i	i	i	i	i	i	i	i	.	.	.	.	i	i
Cc1cc(NC(=O)CCC(=O)N(C2CC2)C2(C(=O)NC3CCCC3)CCC(C)CC2)no1 (configuration not stated)	-5.1*	89	i	i	i	i	.	.	.	.	i	i	18%*	i	i	.
Cc1cc(C(=O)N/N=C/c2cc(N=Nc3ccccc3)ccc2O)n[nH]1	-5.9*	.	i	i	i	i	.	.	.	.	i	i	i	i	i	i
CN(CCOc1ccccc1)CC(O)COCc1ccccc1F (configuration not stated)	i	104	i	i	i	i	.	.	.	.	.	.	.	.	.	.
C/C(=N/NC(=O)CN1CCN(S(=O)(=O)c2ccc(C)cc2)CC1)c1ccco1	i	96	i	i	i	i	.	.	.	.	.	.	.	.	.	.
Cc1ccc2c(c1)C1CN(C)CCC1N2C(=O)COc1ccc(N(C)S(=O)(=O)c2cccs2)cc1 (configuration not stated)	-6*	100	i	i	i	i	.	.	.	.	i	i	-22%*	76%*	53%*	i
COc1ccc(C(CNC(=O)c2cccc(N(C)C)c2)N2CCCC2)cc1 (configuration not stated)	i	.	i	i	i	i	.	.	.	.	.	.	.	.	.	.
c1ccc(-c2nc3c(ccc4ccccc43)[nH]2)nc1	-6.2*	110	i	i	i	i	.	.	.	.	i	i	-9.0%*	28%*	i	i

Screens (PubChem BioAssay)
